Screens from PubChem BioAssay.
Shown are actives, neighbours in structure and some others; about 1.7% of the full set was active somewhere.
PREPL inh: human PREPL enzyme inhibition; actives 0.68% (n = 320,000); AID 2751; inhibition, % at 5.96 µM; recombinant PREPL, fluorescence polarization activity-based probe; in the data active means inhibition above about 43%;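 further: 0% = enzyme with DMSO and 100% = wells lacking enzyme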
Apaf1 inhib: inhibitors of human Apaf-1 apoptosome. AID 489030. inhibition, % at 20 µM. actives 0.71% (n = 330,000). reconstituted apoptosome caspase-3 activity, DEVD-Rh110 fluorescence; active means inhibition of at least 40% at 20 µM;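 further: plate controls were DMSO wells for no effect and DEVD-CHO caspase inhibitor wells for full effect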
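System – cell-free apoptosome with Apaf-1, procaspase-3 and caspase-9 · Buffer or medium – pH 7.5 Hepes buffer with CHAPS, BSA, DTT · Also added – cytochrome c with DEVD-Rh110 · Times – 30 min compound preincubation, 50 min activation, room temperature · Technique – Rh110 fluorescence intensity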
EBNA-1 inh: blocks EBNA-1 binding to DNA. EBNA-1 DNA binding, fluorescence polarization. inhibition, % at 14.8 µM. actives 0.34% (n = 300,000); in the data active means inhibition above about 28%
UBC13 polyUb: inhibitors of human UBC13 polyubiquitin chain formation; TR-FRET; actives 0.47% (n = 330,000); inhibition, % at 20 µM; P61088; in the data active means inhibition above about 45%, passing the limit was not always enough
ZTA counter: ZTA (EBV) inhibition in EBNA-1 counter-screen | inhibition, % at 11 µM | AID 2234 | P03206 | ZTA-DNA binding, fluorescence polarization | actives 0.15% (n = 320,000); in the data active means inhibition above about 33%
Apaf-1 inh conf: Apaf-1 inhibition, single-dose confirmed; reconstituted apoptosome, caspase-3 DEVD-Rh110 fluorescence; shares compounds with Apaf1 inhib; actives 25% (n = 1,800); inhibition, % at 20 µM;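 active means mean inhibition of at least 40% at 20 µM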;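 further: plate controls were DMSO wells for no effect and DEVD-CHO caspase inhibitor control wells for full effect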
Rh110 interf inh: Rh110 signal interference in Apaf-1 inhibitor counter-screen | shares compounds with Apaf1 inhib | Rh110 fluorescence interference, quenched caspase reaction | activation (fluorescence interference), % at 20 µM | 1,800 tested, under 10 active;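 active means signal rise of 40% or more at 20 µM, treated as a fluorescence artifact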
Apaf1 inh interf: shows fluorescence interference in the Apaf-1 inhibitor assay format. shares compounds with Apaf1 inhib. fluorescence interference counterscreen, Apaf-1 assay format. IC50, µM. 460 tested, under 10 active; call rule not given here
Starred values were filed as active, the others as inactive; x = no result given.

SMILES | PREPL inh | Apaf1 inhib | EBNA-1 inh | UBC13 polyUb | ZTA counter | Apaf-1 inh conf | Rh110 interf inh | others
Cc1ccc(NC(=S)Nc2cccc3cnccc23)c(C)c1 | 24.8 | 96.4* | 2.2 | -50.4 | 6.9 | 12.5 | -0.2
COC(=O)CCC(=O)OC1(C)C(=O)C2=CN(CCCOC(C)C)C(c3ccc(OC)cc3)=CC2=C(Br)C1=O (stereo not given) | 32.6 | 79.3* | -3.0 | -86.8 | -10.3 | 71.1* | 5.2 | Apaf1 inh interf=>100
O=c1[nH]c(CN2CCc3ccccc3C2)nc2ccccc12 | 8.5 | 64.7* | -8.8 | 42.6 | -23.4 | 14.1 | -0.2
CN(C)c1ccc(/C=C/c2nc3ccccc3c(=O)n2-c2ccc(C(=O)O)cc2)cc1 | 5.3 | 11.0 | 7.7 | -26.8 | 13.5 | x | x
COc1cccc(CN2C(=NC(=O)CCC3CCCC3)SC3CS(=O)(=O)CC32)c1 (stereo not given) | -0.8 | 1.0 | -4.8 | -0.7 | -6.6 | x | x
COc1ccc(C(=O)Nc2c(N)nc(SCC(=O)NCC3CCCO3)[nH]c2=O)cc1OC (stereo not given) | -1.4 | -7.2 | -2.4 | 6.0 | 8.8 | x | x
COc1cccc2c1C(=O)C=C(C)C2=O | 3.1 | 56.1* | 10.0 | -40.7 | 3.2 | 65.3* | 4.9 | Apaf1 inh interf=>100
CN=C1SC(CC(=O)Nc2cccc(Cl)c2Cl)C(=O)N1C (stereo not given) | -8.3 | -3.6 | -8.3 | 6.3 | -2.7 | x | x
CC1CN(Cc2c(O)ccc3c2oc(=O)c2ccccc23)CC(C)O1 (stereo not given) | 10.5 | 44.3* | -0.3 | 37.2 | -14.9 | 36.7 | 6.9
FC(F)(F)C1=Nc2cccc3cccc(c23)N1 | x | 66.1* | x | -46.1 | x | 63.3* | 4.5 | Apaf1 inh interf=>100
Cc1nn(-c2cccc(Cl)c2)c(Cl)c1/C=N/NC(=O)c1cccs1 | -0.9 | 4.6 | 9.2 | -0.8 | 16.4 | x | x
COC(=O)c1ccccc1NC1=C/C(=N\S(=O)(=O)c2ccc(C(=O)O)cc2)c2ccccc2C1=O | 21.5 | 95.2* | -10.0 | -128.1 | 2.8 | 96.7* | 3.9 | Apaf1 inh interf=>100
O=C1C(=C(O)c2ccccc2)C(=O)c2ccccc21 | 5.5 | 41.5* | 4.4 | -35.2 | -7.5 | 13.1 | -7.0
CCC(CO)Oc1cc(NCc2ccccc2OC)c2ncn(C(C)C)c2c1 (stereo not given) | 26.1 | 60.6* | x | -13.6 | x | 33.1 | -1.0
Nc1cc(=O)nc(SCC(=O)N(C2CCCCC2)C2CCCCC2)n1-c1ccccc1 | -0.9 | 10.6 | -2.8 | -9.4 | 0.9 | x | x
CC[C@]12c3[nH]c4ccc(Cl)cc4c3CCN1C(=O)[C@@H](CC(=O)NCC13CC4CC(CC(C4)C1)C3)C[C@@H]2C(=O)N1CCN(C(=O)c2ccco2)CC1 | x | 43.7* | x | x | x | 17.9 | 7.4
CC1(C)CC(=O)C2=C(C1)N1C(=C(C#N)C2c2ccccc2Cl)N=C(N)c2ccccc21 (stereo not given) | 18.5 | 8.3 | -5.0 | -14.7 | 8.1 | x | x
CN(CC(=O)Nc1ccc(Cl)cc1)C(=O)c1sccc1-c1ccccc1 | 9.2 | 45.9* | x | 22.5 | -15.0 | 33.9 | 5.6
C/C(=N\NC(=O)Cc1cc(=O)[nH][nH]1)c1cccc([N+](=O)[O-])c1 | 4.4 | 51.4* | 6.4 | -18.9 | -1.4 | 10.7 | -2.4
CN(C)CCNC(=O)C(=O)NCC1OCCN1S(=O)(=O)c1cc(F)ccc1F (stereo not given) | -0.3 | 46.5* | 2.3 | 24.0 | 6.2 | 21.0 | 4.8
CC(C)Oc1cccc(C(=O)Nc2ccc(N3CCN(S(C)(=O)=O)CC3)cc2)c1 | -4.6 | -4.0 | 17.1 | -1.6 | 4.8 | x | x
CN(Cc1ccc(Cl)cc1)C(=O)c1ccc(S(=O)(=O)NCc2ccco2)cc1 | 7.2 | -0.9 | x | 18.4 | 0.8 | x | x
Cc1ccc2nc(/C(C#N)=C\c3ccc(N4CCOCC4)o3)[nH]c2c1 | -0.4 | 44.1* | 4.0 | -4.8 | 9.8 | 17.5 | -28.1
O=C(O)c1ccc(NC2=C(n3nnc4ccccc43)C(=O)c3ccccc3C2=O)cc1 | -5.0 | 73.1* | -5.7 | -75.6 | -9.6 | 75.6* | 3.8 | Apaf1 inh interf=>100
N#C/C(=C\c1ccco1)c1nc2ccccc2s1 | -10.5 | 7.7 | 2.4 | -3.4 | 3.2 | x | x
O=C1C(Cl)=C(NCCN2CCOCC2)C(=O)c2ccccc21 | 1.6 | 46.4* | -3.9 | -282.7 | 5.1 | 46.6* | 1.9 | Apaf1 inh interf=>100
CN(Cc1c(C(=O)N/N=C/c2cccc(F)c2)nnn1-c1nonc1N)C1CCCCC1 | 9.3 | 11.6 | -11.9 | -7.8 | -6.4 | x | x
Cc1ccc(C)c(NC(=O)CN(C)C(=O)c2cccc(S(=O)(=O)N3CCN(Cc4ccccc4)CC3)c2)c1 | 19.1 | 41.0* | -3.4 | 2.3 | -1.9 | 36.6 | -0.5
